Assay results from different studies.
Compare with care: the assays were run in different laboratories.
Observed: cell growth or viability

| Structure (SMILES) | cell line | technique | time | setting | IC50 |
| --- | --- | --- | --- | --- | --- |
| CCCCn1cnc2ccc(-c3ccc(NC(=O)NCCc4ccccc4)nc3)cc2c1=O | A549 | CCK-8 | 72 h | – | > 10 µM |
| CN(C)C(=O)c1cc2cnc(Nc3ccc(-c4ccc5c(=O)cc(N6CCOCC6)oc5c4)cc3)nc2n1C1CCCC1 | Kelly | ATP luminescence | 72 h | – | 0.19 µM |
| NNc1nc2c(Cl)cc(Cl)cc2c(=O)n1-c1ccc(Cl)cc1 | NIH3T3 | MTT | 48 h | – | 48.6 µM |
| Nc1cc2cccnc2c2ncccc12 | HFF-1 | MTT | 48 h | dark | 13 µM |
| CN(C)C(=O)Nc1nc2c(Cl)cc(Cl)cc2c(=O)n1-c1ccccc1 | NIH3T3 | MTT | 48 h | – | 38.2 µM |
| COc1cccc2c1C(=O)c1c(O)c3c(c(O)c1C2=O)C[C@@](O)(C(=O)CO)C[C@@H]3O[C@H]1C[C@H](N)[C@H](O)[C@H](C)O1 | HUVEC | MTT | 24 h | – | 31.2 µM |
| CCCCC(=O)Nc1ccc(-c2ccc3ncn(CCC)c(=O)c3c2)c(C)n1 | A549 | CCK-8 | 72 h | – | > 10 µM |
| COc1ccccc1/C=N/N=C1\C(=O)Nc2ccccc21 | HUVEC | MTT | 24 h | – | 235 mg/L |
| NNc1nc2ccc(Br)cc2c(=O)n1-c1ccccc1 | NIH3T3 | MTT | 48 h | – | 102 µM |
| O=C(Nc1ccc(-c2ccc3ncn(Cc4ccc5c(c4)OCO5)c(=O)c3c2)cn1)c1ccccc1 | A549 | CCK-8 | 72 h | – | > 10 µM |
| NNc1nc2c(Cl)cc(Cl)cc2c(=O)n1-c1ccc(F)cc1 | NIH3T3 | MTT | 48 h | – | 73.7 µM |
| CCCCC(=O)Nc1ccc(-c2cnc3ccn(CCC)c(=O)c3c2)cn1 | A549 | CCK-8 | 72 h | – | > 10 µM |
| COc1c(Cl)cccc1Nc1c(-c2ccncc2OC[C@@H]2COCCO2)[nH]c2c1C(=O)NCC2 | NCI-H2170 | ATP luminescence | – | – | 0.0246 µM |
| CC(=O)Nc1ccc(O)cc1 | NIH3T3 | – | 96 h | 3D culture | 277 µM |
| COc1cc(C(=O)c2nc(-c3ccc4cc[nH]c4c3)c[nH]2)cc(OC)c1OC | PC-3 | MTS | 72 h | – | 0.0202 µM |
| C=CCn1c(=O)c2cnc(Nc3ccc(N4CCN(C)CC4)cc3)nc2n1-c1ccc2c(n1)[C@@](O)(CC)CC2 | NCI-H1048 | ATP luminescence | 72 h | – | 0.31 µM |
| Cc1c(C)c2c(c(C)c1O)CCC(C)(COc1ccc(CC3SC(=O)NC3=O)cc1)O2 (centres unmarked) | NIH3T3 | – | 96 h | 3D culture | 246 µM |
| CS(=O)(=O)CCNCc1ccc(-c2ccc3ncnc(Nc4ccc(OCc5cccc(F)c5)c(Cl)c4)c3c2)o1 | NCI-H2170 | ATP luminescence | – | – | 0.122 µM |
| CC(=O)O[C@H]1[C@H](OC(C)=O)[C@@H](Nc2cc3cccnc3c3ncccc23)OC[C@@H]1OC(C)=O | HFF-1 | MTT | 48 h | dark | 14 µM |
| O=C1Nc2ccccc2/C1=N/N=C/c1cccc([N+](=O)[O-])c1 | HUVEC | MTT | 24 h | – | 221 mg/L |
